Measured values: ChEMBL document CHEMBL5303300, “EUbOPEN Chemogenomics Library - Multiplex” (2023)
Values joined by “and” are separate entries in the source; they are usually repeats but may differ in a detail not shown here. Equal values may be shown once.

System: Fibroblast
Experiment: Multiplex assay against human fibroblast
Format: toxicity, cell-based
Conditions: number of replicates 2
In short: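 Cells stained live at seeding with Hoechst33342, BioTracker Green Microtubule Cytoskeleton Dye, MitoTracker Red and Annexin V Alexa Fluor 680 were imaged on a CQ1 microscope at 37°C and 5% CO2 after compound addition. Their classification by CellPathfinder machine-learning gating ran from Hoechst high-intensity objects versus normal cells, to healthy, pyknosed or fragmented nuclei among normal cells, to mitotic or apoptotic among pyknosed cells. Tubulin, mitochondrial-mass and membrane-permeability phenotypes are per cents of healthy-nucleus cells.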

[1] = 12 h, 1 µM, compound concentration 1 uM
[2] = 12 h, 10 µM, compound concentration 10 uM
[3] = 24 h, 1 µM, compound concentration 1 uM
[4] = 24 h, 10 µM, compound concentration 10 uM
[5] = 48 h, 1 µM, compound concentration 1 uM
[6] = 48 h, 10 µM, compound concentration 10 uM

C=CC(=O)Nc1cccc(C)c1Nc1ncc2cc(-c3c(Cl)c(OC)cc(OC)c3Cl)ccc2n1
Population Apoptotic (%) [1]: 30% and 35% | Population Fragmented Nuclei (%) [1]: 11% and 9% | Population Healthy Nuclei (%) [1]: 73% and 66% | Population Hoechst High Intensity Objects (%) [1]: 0% | Population Membrane Permeable-Phenotype (%) [1]: 4% | Population Mitochondria Different-Phenotype (%) [1]: 0% and 1% | Population Mitotic Cells (%) [1]: 69% and 64% | Population Normal (%) [1]: 100% and 99% | Population Pyknosed Nuclei (%) [1]: 14% and 23% | Population Tubulin-Different-Phenotype (%) [1]: 12% and 9% | Total Cell Count [1]: 248 and 242 | Population Apoptotic (%) [2]: 60% and 47% | Population Fragmented Nuclei (%) [2]: 35% and 15% | Population Healthy Nuclei (%) [2]: 40% and 60% | Population Membrane Permeable-Phenotype (%) [2]: 0% and 8% | Population Mitochondria Different-Phenotype (%) [2]: 1% and 4% | Population Mitotic Cells (%) [2]: 40% and 52% | Population Normal (%) [2]: 71% and 100% | Population Pyknosed Nuclei (%) [2]: 24% and 23% | Population Tubulin-Different-Phenotype (%) [2]: 17% and 21% | Total Cell Count [2]: 202 and 201 | Population Apoptotic (%) [3]: 48% and 60% | Population Fragmented Nuclei (%) [3]: 10% and 9% | Population Healthy Nuclei (%) [3]: 71% | Population Hoechst High Intensity Objects (%) [3]: 0% | Population Membrane Permeable-Phenotype (%) [3]: 3% and 5% | Population Mitochondria Different-Phenotype (%) [3]: 1% | Population Mitotic Cells (%) [3]: 51% and 40% | Population Normal (%) [3]: 99% | Population Pyknosed Nuclei (%) [3]: 17% and 19% | Population Tubulin-Different-Phenotype (%) [3]: 8% and 9% | Total Cell Count [3]: 245 and 232 | Population Apoptotic (%) [4]: 71% and 63% | Population Fragmented Nuclei (%) [4]: 38% and 17% | Population Healthy Nuclei (%) [4]: 41% and 63% | Population Membrane Permeable-Phenotype (%) [4]: 0% and 1% | Population Mitochondria Different-Phenotype (%) [4]: 0% and 9% | Population Mitotic Cells (%) [4]: 28% and 36% | Population Normal (%) [4]: 60% and 100% | Population Pyknosed Nuclei (%) [4]: 20% and 19% | Population Tubulin-Different-Phenotype (%) [4]: 7% and 20% | Total Cell Count [4]: 283 and 188 | Population Apoptotic (%) [5]: 61% and 67% | Population Fragmented Nuclei (%) [5]: 12% | Population Healthy Nuclei (%) [5]: 73% | Population Hoechst High Intensity Objects (%) [5]: 0% | Population Membrane Permeable-Phenotype (%) [5]: 3% and 5% | Population Mitochondria Different-Phenotype (%) [5]: 1% and 0% | Population Mitotic Cells (%) [5]: 38% and 32% | Population Normal (%) [5]: 100% | Population Pyknosed Nuclei (%) [5]: 13% and 14% | Population Tubulin-Different-Phenotype (%) [5]: 6% and 14% | Total Cell Count [5]: 243 and 214 | Population Apoptotic (%) [6]: 83% | Population Fragmented Nuclei (%) [6]: 40% and 15% | Population Healthy Nuclei (%) [6]: 40% and 71% | Population Membrane Permeable-Phenotype (%) [6]: 1% and 4% | Population Mitochondria Different-Phenotype (%) [6]: 4% | Population Mitotic Cells (%) [6]: 16% | Population Normal (%) [6]: 52% and 100% | Population Pyknosed Nuclei (%) [6]: 18% and 12% | Population Tubulin-Different-Phenotype (%) [6]: 10% and 11% | Total Cell Count [6]: 309 and 189

CC(C)S(=O)(=O)c1ccccc1Nc1nc(N[C@@H]2CCCN(CCCCCCCNC(=O)COc3cccc4c3C(=O)N(C3CCC(=O)NC3=O)C4=O)C2)ncc1Cl (some centres undefined)
Population Apoptotic (%) [1]: 55% and 64% | Population Fragmented Nuclei (%) [1]: 12% and 11% | Population Healthy Nuclei (%) [1]: 50% | Population Hoechst High Intensity Objects (%) [1]: 0% | Population Membrane Permeable-Phenotype (%) [1]: 15% and 11% | Population Mitochondria Different-Phenotype (%) [1]: 4% and 2% | Population Mitotic Cells (%) [1]: 44% and 35% | Population Normal (%) [1]: 100% | Population Pyknosed Nuclei (%) [1]: 37% and 38% | Population Tubulin-Different-Phenotype (%) [1]: 40% and 37% | Total Cell Count [1]: 181 and 196 | Population Apoptotic (%) [2]: 65% and 48% | Population Fragmented Nuclei (%) [2]: 12% and 16% | Population Healthy Nuclei (%) [2]: 42% and 33% | Population Hoechst High Intensity Objects (%) [2]: 0% and 1% | Population Membrane Permeable-Phenotype (%) [2]: 56% and 36% | Population Mitochondria Different-Phenotype (%) [2]: 22% and 30% | Population Mitotic Cells (%) [2]: 34% and 52% | Population Normal (%) [2]: 99% and 98% | Population Pyknosed Nuclei (%) [2]: 44% and 49% | Population Tubulin-Different-Phenotype (%) [2]: 72% and 32% | Total Cell Count [2]: 231 and 205 | Population Apoptotic (%) [3]: 68% and 83% | Population Fragmented Nuclei (%) [3]: 10% | Population Healthy Nuclei (%) [3]: 51% | Population Hoechst High Intensity Objects (%) [3]: 0% | Population Membrane Permeable-Phenotype (%) [3]: 7% and 4% | Population Mitochondria Different-Phenotype (%) [3]: 9% and 4% | Population Mitotic Cells (%) [3]: 31% and 16% | Population Normal (%) [3]: 99% and 100% | Population Pyknosed Nuclei (%) [3]: 37% | Population Tubulin-Different-Phenotype (%) [3]: 27% and 15% | Total Cell Count [3]: 171 and 175 | Population Apoptotic (%) [4]: 74% and 79% | Population Fragmented Nuclei (%) [4]: 13% and 14% | Population Healthy Nuclei (%) [4]: 32% and 33% | Population Hoechst High Intensity Objects (%) [4]: 1% | Population Membrane Permeable-Phenotype (%) [4]: 32% and 19% | Population Mitochondria Different-Phenotype (%) [4]: 36% and 39% | Population Mitotic Cells (%) [4]: 26% and 20% | Population Normal (%) [4]: 98% | Population Pyknosed Nuclei (%) [4]: 53% and 51% | Population Tubulin-Different-Phenotype (%) [4]: 68% and 75% | Total Cell Count [4]: 188 and 232 | Population Apoptotic (%) [5]: 63% and 73% | Population Fragmented Nuclei (%) [5]: 15% and 12% | Population Healthy Nuclei (%) [5]: 44% and 43% | Population Hoechst High Intensity Objects (%) [5]: 0% | Population Membrane Permeable-Phenotype (%) [5]: 18% and 9% | Population Mitochondria Different-Phenotype (%) [5]: 5% and 8% | Population Mitotic Cells (%) [5]: 36% and 26% | Population Normal (%) [5]: 99% and 100% | Population Pyknosed Nuclei (%) [5]: 40% and 43% | Population Tubulin-Different-Phenotype (%) [5]: 31% and 36% | Total Cell Count [5]: 173 and 163 | Population Apoptotic (%) [6]: 79% and 83% | Population Fragmented Nuclei (%) [6]: 17% and 13% | Population Healthy Nuclei (%) [6]: 36% and 32% | Population Hoechst High Intensity Objects (%) [6]: 2% and 0% | Population Membrane Permeable-Phenotype (%) [6]: 36% and 34% | Population Mitochondria Different-Phenotype (%) [6]: 14% and 22% | Population Mitotic Cells (%) [6]: 20% and 16% | Population Normal (%) [6]: 97% and 99% | Population Pyknosed Nuclei (%) [6]: 46% and 53% | Population Tubulin-Different-Phenotype (%) [6]: 73% and 60% | Total Cell Count [6]: 196 and 232
